This sample holds only a part of the variants without activity.
B1: tRNA (parent)
chain: GUUCCGUUGGCGUAAUGGUAACGCGUCUCCCUCCUAAGGAGAAGACUGCGGGUUCGAGUCCCGUACGGAACG

Variants of: B1
Assay: yeast fitness relative to wild type (ratio to wild type); higher = fitter; tRNA-Arg(CCU), competitive growth, 37 C, YPD
How it was run: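 Variants of the tRNA-Arg(CCU) gene were chemically synthesised with a 3% per-site mutation rate across 69 sites and placed at the native genomic locus in Saccharomyces cerevisiae. Six parallel replicates of the pooled strains were competed in YPD at 37°C for 24 hours, and gene amplicons from the start and end populations were read by 100-nucleotide paired-end sequencing. Darwinian fitness relative to wild type was derived from changes in genotype frequencies. Genotypes required ≥ 100 starting reads, and estimates < 0.5 were set to 0.5.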
In the case of C4U C30U U54A, the yeast fitness is reported as at most 0.5.
Work on C4U C31U A40U A69U yielded a yeast fitness of 0.625.
For C5A A14C A21U C34U G38C, the yeast fitness was at most 0.5.
With C4U G38C A65G the yeast fitness was 0.621.
For C4U C31U A43U G48A U53A, the yeast fitness was at most 0.5.
In the case of C4U C33A A40U, the yeast fitness is reported as 0.564.
C4U G48C G67U A69C gave a yeast fitness of at most 0.5.
In the case of C4U U7A C46G A65C, the yeast fitness is reported as 0.535.
In the case of C4U U16C C34A A42U, the yeast fitness is reported as 0.726.
Variant C4U C46U A69C has a yeast fitness of 0.817.
For C4U C46U A69U, the yeast fitness was 1.16.
For C4U U7A G50C, the yeast fitness was at most 0.5.
C4U U8A U13C A57C gave a yeast fitness of at most 0.5.
With C4U U16A A65C the yeast fitness was 0.612.
In the case of C4U G6A G44C A69U A70G, the yeast fitness is reported as at most 0.5.
Variant C5A A14G C55A A70U has a yeast fitness of at most 0.5.
Variant C4U G39A A42G G67A has a yeast fitness of at most 0.5.
In the case of C5A A15C C29A C60G, the yeast fitness is reported as at most 0.5.
Work on C4U G38C C61U yielded a yeast fitness of 0.54.
Work on C4U G10A C11G A20G C27G A65U yielded a yeast fitness of at most 0.5.
C4U U8A U13C A37G C46A gave a yeast fitness of at most 0.5.
With C5A A15C C27U C30U U32G U35A A37C U54A the yeast fitness was at most 0.5.
Variant C4U G68U has a yeast fitness of 0.888.
In the case of C4U G68A, the yeast fitness is reported as 0.856.
For C4U G68C, the yeast fitness was 0.963.
C4U C27A A43U G51C gave a yeast fitness of at most 0.5.
C5A A14G C22G A37U showed a yeast fitness of 0.683.
Work on C4U G12C U28G C62G A70U yielded a yeast fitness of at most 0.5.
With C4U U28G C61U C62U the yeast fitness was at most 0.5.
Work on C4U G23A G56C A57G G68A yielded a yeast fitness of at most 0.5.
With C4U G38A the yeast fitness was 0.919.
In the case of C4U G38C, the yeast fitness is reported as 0.825.
With C4U G52A A70U the yeast fitness was 0.604.
C4U C46U C49G U59C showed a yeast fitness of at most 0.5.
Variant C4U C27U U35C C61G has a yeast fitness of at most 0.5.
For C4U U26C C31A C49G G63C A69U, the yeast fitness was at most 0.5.
C4U G12C C30G A36C gave a yeast fitness of at most 0.5.
C4U C49A A57C A69U gave a yeast fitness of at most 0.5.
In the case of C4U G25A A36C A70G, the yeast fitness is reported as at most 0.5.
With C4U U26C A42U G50C A65U the yeast fitness was 0.552.
With C4U C34U A40C G41A C62U A65U the yeast fitness was at most 0.5.
Work on C4U G12A A14G G18A C30G C46U yielded a yeast fitness of at most 0.5.
C4U G10A C22U G44C showed a yeast fitness of at most 0.5.
C4U U32G A40C gave a yeast fitness of 0.57.
For C4U U8C A69U, the yeast fitness was 0.875.
C4U G63C gave a yeast fitness of 0.782.
C4U G63A gave a yeast fitness of 0.894.
Variant C4U U26C G44A has a yeast fitness of 0.569.
For C4U U8C, the yeast fitness was 0.942.
Work on C4U U8A yielded a yeast fitness of 0.66.
In the case of C4U U19C C31A, the yeast fitness is reported as at most 0.5.
In the case of C4U G12A C46U, the yeast fitness is reported as 0.728.
Work on C5A A14G A15G C22G A37U yielded a yeast fitness of at most 0.5.
With C4U G10A C11G A20G C27G C29U A65U the yeast fitness was at most 0.5.
For C4U U59C C61A, the yeast fitness was at most 0.5.
In the case of C5A A14U C27U C49G, the yeast fitness is reported as at most 0.5.
With C4U U7A A45U A57G the yeast fitness was at most 0.5.
Variant C4U C34U A43C A69U has a yeast fitness of 0.557.
With C4U C30A U59C A69C the yeast fitness was 0.568.
Work on C4U G9C C33G U54C yielded a yeast fitness of at most 0.5.
Work on C5A A14G A20U A37C C49A yielded a yeast fitness of at most 0.5.
C4U C30A A45G C55G A65G gave a yeast fitness of 0.636.
Variant C4U C34G U35A A42U C60U has a yeast fitness of at most 0.5.
With C4U G10C C30A G50A the yeast fitness was at most 0.5.
With C4U G44A U47C G56A the yeast fitness was at most 0.5.
C4U G67C showed a yeast fitness of 0.829.
C4U C31U A37U G67A G68A gave a yeast fitness of at most 0.5.
C4U C33G A70G gave a yeast fitness of at most 0.5.
For C4U G48A U54G, the yeast fitness was at most 0.5.
With C4U U13G C29U C34U the yeast fitness was at most 0.5.
For C4U C27A, the yeast fitness was 0.737.
For C4U C27U, the yeast fitness was 1.02.
C4U C27G gave a yeast fitness of 0.656.
C4U C24U A43G C60U C61G gave a yeast fitness of at most 0.5.
C4U G6A G25A U53A C66A showed a yeast fitness of at most 0.5.
Variant C4U G50A has a yeast fitness of 0.965.
Work on C4U G10C yielded a yeast fitness of 0.625.
With C4U C24G C61U the yeast fitness was 0.555.
C4U U13A G23A C24A A36U G39C C62A U64A gave a yeast fitness of at most 0.5.
Work on C4U G6A A14C A65U yielded a yeast fitness of at most 0.5.
C4U G25A U54A gave a yeast fitness of at most 0.5.
C4U C30U A57G G68A gave a yeast fitness of 0.525.
For C4U G9A A15U A20C C27A C61G A65C, the yeast fitness was at most 0.5.
Variant C4U U7A C30G C34G A40C A57U has a yeast fitness of at most 0.5.
Work on C4U G6A U8G C31U C49A G67A yielded a yeast fitness of at most 0.5.
For C4U U16A A37U C49U C61G A70G, the yeast fitness was at most 0.5.
With C4U U19C A43U the yeast fitness was 0.955.
C5A A14U C24U A40C showed a yeast fitness of 0.564.
Variant C4U G9A U54A has a yeast fitness of at most 0.5.
Variant C4U G6C C30G has a yeast fitness of at most 0.5.
For C4U G25C A45C C46A, the yeast fitness was 0.733.
Variant C4U U8C C27G A45C U47C C55U has a yeast fitness of at most 0.5.
Work on C4U G12A A40U A69C yielded a yeast fitness of 0.56.
C5A A15G A36G showed a yeast fitness of at most 0.5.
Work on C4U G38A U47C yielded a yeast fitness of 0.501.
Variant C4U G12C A21C C29G A36G C46U G58A has a yeast fitness of at most 0.5.
For C5A A14G U26A A37U G41A C62U, the yeast fitness was at most 0.5.
Work on C4U C30U C31G yielded a yeast fitness of 0.583.
C4U G12A A40U showed a yeast fitness of 0.642.
C4U C29A A36C A40U G51A G68C gave a yeast fitness of at most 0.5.
C4U C29U G63A gave a yeast fitness of 0.517.
With C4U C24U C30A the yeast fitness was 0.597.
For C4U G48A G50A, the yeast fitness was 0.961.
With C4U U8C U47A the yeast fitness was 0.601.
C5A A15C C29A A42C A45G showed a yeast fitness of 0.551.
For C4U U26A G38A G63C, the yeast fitness was at most 0.5.
C4U G9A G67A showed a yeast fitness of 0.598.
In the case of C4U G12C C60G A70C, the yeast fitness is reported as at most 0.5.
Variant C4U C31G C34U A43U has a yeast fitness of 0.786.
Variant C4U U35A G44C C66U G67U A70G has a yeast fitness of at most 0.5.
For C4U G6A A15U A20C G25C U35A, the yeast fitness was at most 0.5.
Work on C4U G17A C33G yielded a yeast fitness of at most 0.5.
C4U U16A A20U U35C G39C A42C G48A showed a yeast fitness of 0.582.
In the case of C4U U26A, the yeast fitness is reported as 0.86.
C4U C33U G44A gave a yeast fitness of at most 0.5.
Variant C4U U8C A37U A45U C49U has a yeast fitness of at most 0.5.
For C4U G9C G18A A21G C24U A37C, the yeast fitness was 0.694.
C4U U19A C30G A36C showed a yeast fitness of 0.55.
With C4U G39A A42G G63A G67A the yeast fitness was at most 0.5.
In the case of C4U C31G U47C G48C, the yeast fitness is reported as at most 0.5.
In the case of C4U G23A A40C U54A U59A, the yeast fitness is reported as at most 0.5.
For C4U G25A A65G, the yeast fitness was 0.718.
Work on C5A A14C A45G yielded a yeast fitness of at most 0.5.
For C4U C27U G39C G52A G56A, the yeast fitness was 0.614.
C4U G56A A70C showed a yeast fitness of 0.754.
In the case of C4U G12A G39C C49A U64G, the yeast fitness is reported as 0.544.
For C4U C27G C31G, the yeast fitness was at most 0.5.
Work on C4U C34G A69G yielded a yeast fitness of at most 0.5.
C4U C29A G52C C55G U59G gave a yeast fitness of 0.656.
Work on C4U G50A G67C yielded a yeast fitness of 0.578.
For C4U G50A G67A, the yeast fitness was 0.553.
C4U G18C A20C G39A gave a yeast fitness of at most 0.5.
With C5A A14G C31U the yeast fitness was 0.721.
For C4U U54A C62U, the yeast fitness was at most 0.5.
In the case of C4U C30A, the yeast fitness is reported as 0.917.
C4U U13A U59A gave a yeast fitness of 0.811.
C4U U7C A15C U16G A70G gave a yeast fitness of at most 0.5.
For C4U C55U C66A, the yeast fitness was at most 0.5.
C4U U32A A69U showed a yeast fitness of 0.601.
With C4U C24G U26A U28G C66A the yeast fitness was at most 0.5.
C4U C27U C29G A42C C55G gave a yeast fitness of at most 0.5.
With C4U G10C G48C G63C G67A the yeast fitness was at most 0.5.
Work on C4U U64G yielded a yeast fitness of 1.09.
C4U U64A showed a yeast fitness of 0.852.
With C4U U7A A20G G23A U26G the yeast fitness was at most 0.5.
In the case of C4U U26A C46U, the yeast fitness is reported as 0.972.
C4U C30A A43G showed a yeast fitness of 0.728.
For C4U G23C A40U A42G A45G G51C C61U G63A, the yeast fitness was at most 0.5.
Work on C4U C30A C66U yielded a yeast fitness of 0.82.
For C4U C27U A45C G48A G56C, the yeast fitness was 0.612.
In the case of C4U G12C C49A U64C, the yeast fitness is reported as at most 0.5.
For C4U U8C A15C G63C, the yeast fitness was at most 0.5.
C5A A14C C49A showed a yeast fitness of at most 0.5.
In the case of C4U G12C U54G, the yeast fitness is reported as at most 0.5.
Variant C4U U28G has a yeast fitness of 0.772.
C4U U28C gave a yeast fitness of 1.02.
Variant C4U U8A C33U A36U has a yeast fitness of 0.545.
Variant C4U G23C A40U A42G A45G G51C C61U has a yeast fitness of at most 0.5.
Work on C4U C24G U26A U28G G68C yielded a yeast fitness of at most 0.5.
C4U G52C C61A gave a yeast fitness of 0.581.
In the case of C4U U8G U19A A21C A70U, the yeast fitness is reported as at most 0.5.
Variant C5A A14G C24A C66G has a yeast fitness of at most 0.5.
C4U C66A G68C showed a yeast fitness of 0.546.
In the case of C4U U8G G12A C55U, the yeast fitness is reported as at most 0.5.
C4U C24G C30G C31U U35A A36U G44A G63C gave a yeast fitness of 0.654.
For C4U G25C G68A, the yeast fitness was 0.976.
Work on C4U U7A C30G C34G A40C yielded a yeast fitness of 0.512.

— the RNAGym collection of RNA variant scans (doi:10.1126/science.aae0568)
